Source: paper PMC2836884 (Journal of Acquired Immune Deficiency Syndromes (1999), 2009)
Where two headings read alike, the source gives them in different places.

Tests used:
[1] = type: in vivo, human
Method in brief: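 HIV-1–infected patients aged 9–18 y, Tanner-stratified; one oral-solution dose of 8 mg/kg (max 600 mg) with water, fasted from 1 h before to 2 h after. Heparinised plasma sampled at 0–8 h (10 points) and assayed by reversed-phase HPLC-UV. Per-subject 1-compartment zero-order-absorption fit by weighted least squares gave kel and CL/F; Tmax by inspection; AUC 0–8 h.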

[2] = children n = 22 (3 mo to 13 yrs), cited from earlier work
[3] = adults n = 12 (24–48 yrs), cited from earlier work
[4] = children receiving 8 mg/kg, primarily prepubescent; Jullien et al; cited from earlier work
[5] = adults receiving 600 mg (approximately 8 mg/kg); Weller et al; cited from earlier work
[6] = adults, cited from earlier work
HIV = settings: 8 mg/kg twice daily with AZT or 3TC; previously untreated children; cited from earlier work
[7] = in vivo, po; cited from earlier work
cytochrome P450 system = settings: cited from earlier work
[8] = in vivo, cited from earlier work

With Nc1nc(NC2CC2)c2ncn([C@H]3C=C[C@@H](CO)C3)c2n1 [ABC, Abacavir] the “Intersubject variation of CL/F referenced to body weight” value ([1]; all subjects) was “more than 8 fold”, the “share of the total AUC in the period after 8 hours” value ([1]; all subjects, estimated) was < 3% and the Tmax ([1]; both, human, plasma, po, 8 mg/kg) was 1 h. The AUC ([2]; single dose 4 mg/kg) was 2800 ng·h/mL, the CL/F ([2]; single dose 4 mg/kg) was 27.4 mL/min per kg and the Cmax ([2]; single dose 4 mg/kg) was 1700 ng/mL. The t½ ([2]; single dose 4 mg/kg) was 0.9 h, the AUC ([2]; single dose 8 mg/kg) was 8100 ng·h/mL and the CL/F ([2]; single dose 8 mg/kg) was 18.9 mL/min per kg. The Cmax ([2]; single dose 8 mg/kg) was 3900 ng/mL, the t½ ([2]; single dose 8 mg/kg) was 1.1 h and the AUC ([3]; single dose 4 mg/kg) was 6000 ng·h/mL. For the same compound, the CL/F ([3]; single dose 4 mg/kg) was 13.4 mL/min per kg, the Cmax ([3]; single dose 4 mg/kg) was 2900 ng/mL and the t½ ([3]; single dose 4 mg/kg) was 1.2 h. For the same compound, the CL/F ([3]; single dose 8 mg/kg (600 mg)) was 10.2 mL/min per kg, the AUC ([3]; single dose 8 mg/kg) was 15700 ng·h/mL and the Cmax ([3]; single dose 8 mg/kg) was 4700 ng/mL. The t½ ([3]; single dose 8 mg/kg) was 1.7 h, the “mean CL/F” value [4] was 15.8 mL/min per kg and the “mean CL/F” value [5] was 11.5 mL/min per kg. The AUC ([6]; recommended dose 300 mg twice daily) was 5000 to 6000 ng·h/mL, the AUC ([6]; single-dose studies, 600 mg) was 11000 to 16000 ng·h/mL and the “reduction in viral load versus AZT/3TC combination” value (HIV) was “larger reduction in viral load”. For the same compound, the “amount eliminated unchanged in the urine” value [7] was < 5%, the “substrate or inhibitor of the cytochrome P450 system” value (cytochrome P450 system) was “not a substrate or inhibitor of the cytochrome P450 system” and the “oral clearance, adjusted for body size, higher for children than adults” value ([8]; po) was “approximately 2 times”. For the same compound, the “systemic exposure (AUC) in children lower than adult values” [8] was “approximately 50%”.
